Measured values taken from ChEMBL document CHEMBL4028832, “Design and synthesis of 1,2,3-triazolo-phenanthrene hybrids as cytotoxic agents” (Bioorg Med Chem Lett, 2017).
Active and inactive are the calls of the source. The calls are words filed in the database; no cut-off is given here.

What was measured:
[1] = system: DU-145; test: Induction of apoptosis in human DU145 cells assessed as increase in intracellular reactive oxygen species after 6 hrs by DCFDA dye based spectrofluorometeric method; assay type: functional, cell-based
Outline: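 Intracellular ROS in DU145 cells was measured by DCFDA fluorescence after 6 h of treatment at several doses. Comparators were N-acetyl cysteine pretreatment before compound and H2O2-treated cells. Values are mean ± SD of three independent experiments.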

[2] = system: DU-145; test: Cell cycle arrest in human DU145 cells assessed as increase in accumulation at G0/G1 phase after 24 hrs by propidium iodide staining based FACS analysis; assay type: functional
[3] = system: A549; test: Cytotoxicity against human A549 cells after 48 hrs by MTT assay; assay type: functional, cell-based; conditions: A549, 48 h
Outline: (§1)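 The human cancer lines and mouse 4T1 breast cells were treated with compound for 48 h and assessed by MTT assay. IC50 is the concentration giving 50% inhibition. 5-Fluorouracil served as the MTT standard.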

[4] = system: PC-3; test: Cytotoxicity against human PC3 cells after 48 hrs by MTT assay; assay type: functional, cell-based; conditions: PC-3, 48 h; outline: as §1
[5] = system: DU-145; test: Cytotoxicity against human DU145 cells after 48 hrs by MTT assay; assay type: functional, cell-based; conditions: DU-145, 48 h; outline: as §1
[6] = system: HGC-27; test: Cytotoxicity against human HGC27 cells after 48 hrs by MTT assay; assay type: functional, cell-based; conditions: HGC-27, 48 h; outline: as §1
[7] = system: HeLa; test: Cytotoxicity against human HeLa cells after 48 hrs by MTT assay; assay type: functional, cell-based; outline: as §1
[8] = system: BT-549; test: Cytotoxicity against human BT549 cells after 48 hrs by MTT assay; assay type: functional, cell-based; conditions: BT-549, 48 h; outline: as §1
[9] = system: MDA-MB-231; test: Cytotoxicity against human MDA-MB-231 cells after 48 hrs by MTT assay; assay type: functional, cell-based; conditions: MDA-MB-231, 48 h; outline: as §1
[10] = system: MDA-MB-453; test: Cytotoxicity against human MDA-MB-453 cells after 48 hrs by MTT assay; assay type: functional, cell-based; conditions: MDA-MB-453, 48 h; outline: as §1
[11] = system: 4T1; test: Cytotoxicity against mouse 4T1 cells after 48 hrs by MTT assay; assay type: functional, cell-based; conditions: 4T1, 48 h; outline: as §1
[12] = system: DU-145; test: Induction of apoptosis in human DU145 cells assessed as cell detachment at 2 to 8 uM after 48 hrs by phase contrast microscopic method; assay type: functional, cell-based
Outline: (§2)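 Phase-contrast microscopy of DU145 cells treated at 2, 4 and 8 µM. Images were captured and scored against untreated control for cell detachment and nuclear shrinkage.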

[13] = system: DU-145; test: Induction of apoptosis in human DU145 cells assessed as nuclear shrinkage at 2 to 8 uM after 48 hrs by phase contrast microscopic method; assay type: functional, cell-based; outline: as §2
[14] = system: DU-145; test: Induction of apoptosis in human DU145 cells assessed as membrane blebbing at 8 uM after 48 hrs by acridine orange/ethidium bromide staining-based fluorescence microscopic analysis; assay type: functional, cell-based
Outline: (§3)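 Treated DU145 cells were double-stained with acridine orange and ethidium bromide and imaged by fluorescence microscopy. Acridine orange stains intact nuclei green; ethidium bromide stains nuclei of membrane-compromised cells red. Cells were scored for blebbing, chromatin condensation, shrinkage and apoptotic bodies versus control.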

[15] = system: DU-145; test: Induction of apoptosis in human DU145 cells assessed as chromatin condensation at 8 uM after 48 hrs by acridine orange/ethidium bromide staining-based fluorescence microscopic analysis; assay type: functional, cell-based; outline: as §3
[16] = system: DU-145; test: Induction of apoptosis in human DU145 cells assessed as cell shrinkage at 8 uM after 48 hrs by acridine orange/ethidium bromide staining-based fluorescence microscopic analysis; assay type: functional; outline: as §3
[17] = system: DU-145; test: Induction of apoptosis in human DU145 cells assessed as apoptotic body formation at 8 uM after 48 hrs by acridine orange/ethidium bromide staining-based fluorescence microscopic analysis; assay type: functional, cell-based; outline: as §3
[18] = system: DU-145; test: Cell cycle arrest in human DU145 cells assessed as accumulation at G0/G1 phase at 1 uM after 24 hrs by propidium iodide staining based FACS analysis (reference value: 64.1%); assay type: functional
[19] = system: DU-145; test: Cell cycle arrest in human DU145 cells assessed as accumulation at S phase at 1 uM after 24 hrs by propidium iodide staining based FACS analysis (reference value: 7.93%); assay type: functional
[20] = system: DU-145; test: Cell cycle arrest in human DU145 cells assessed as accumulation at G2/M phase at 1 uM after 24 hrs by propidium iodide staining based FACS analysis (reference value: 16.38%); assay type: functional
[21] = system: DU-145; test: Cell cycle arrest in human DU145 cells assessed as accumulation at G0/G1 phase at 2 uM after 24 hrs by propidium iodide staining based FACS analysis (reference value: 64.1%); assay type: functional
[22] = system: DU-145; test: Cell cycle arrest in human DU145 cells assessed as accumulation at S phase at 2 uM after 24 hrs by propidium iodide staining based FACS analysis (reference value: 7.93%); assay type: functional
[23] = system: DU-145; test: Cell cycle arrest in human DU145 cells assessed as accumulation at G2/M phase at 2 uM after 24 hrs by propidium iodide staining based FACS analysis (reference value: 16.38%); assay type: functional
[24] = system: DU-145; test: Cell cycle arrest in human DU145 cells assessed as accumulation at G0/G1 phase at 4 uM after 24 hrs by propidium iodide staining based FACS analysis (reference value: 64.1%); assay type: functional
[25] = system: DU-145; test: Cell cycle arrest in human DU145 cells assessed as accumulation at S phase at 4 uM after 24 hrs by propidium iodide staining based FACS analysis (reference value: 7.93%); assay type: functional
[26] = system: DU-145; test: Cell cycle arrest in human DU145 cells assessed as accumulation at G2/M phase at 4 uM after 24 hrs by propidium iodide staining based FACS analysis (reference value: 16.38%); assay type: functional
[27] = system: DU-145; test: Cell cycle arrest in human DU145 cells assessed as accumulation at G0/G1 phase at 8 uM after 24 hrs by propidium iodide staining based FACS analysis (reference value: 64.1%); assay type: functional
[28] = system: DU-145; test: Cell cycle arrest in human DU145 cells assessed as accumulation at S phase at 8 uM after 24 hrs by propidium iodide staining based FACS analysis (reference value: 7.93%); assay type: functional
[29] = system: DU-145; test: Cell cycle arrest in human DU145 cells assessed as accumulation at G2/M phase at 8 uM after 24 hrs by propidium iodide staining based FACS analysis (reference value: 16.38%); assay type: functional
[30] = system: DU-145; test: Induction of apoptosis in human DU145 cells assessed as loss of mitochondrial membrane potential after 24 hrs by JC1 staining-based fluorescence microscopic method; assay type: functional, cell-based
Outline: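 DU145 cells were treated at 2, 4 and 8 µM for 24 h and stained with JC-1. Orange aggregates mark polarised mitochondria and green monomers mark depolarised ones, imaged by fluorescence. JC-1 aggregate intensity was quantified by spectrofluorometry.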

[31] = organism: Bos taurus; test: Binding affinity to calf thymus DNA assessed as increase in viscosity at 5 uM by Rolling-ball viscometric method
[32] = system: DU-145; test: Induction of apoptosis in human DU145 cells assessed as horse shoe shaped nuclei at 2 to 8 uM after 24 hrs by DAPI staining based fluorescence microscopic method
[33] = system: DU-145; test: Induction of apoptosis in human DU145 cells assessed as formation of condensed nuclei at 2 to 8 uM after 24 hrs by DAPI staining based fluorescence microscopic method

Which Activity [1] does the source give for `COc1cc2cc(Cn3cc(CN4C(=O)c5cccc6cccc(c56)C4=O)nn3)c3cc(OC)c(OC)cc3c2cc1OC` here?
Its Activity is “Dose-dependent effect”.

What about the Activity [2] of the same compound?
The Activity was “Dose-dependent effect”.

What about the IC50 [3] of the same compound?
Its IC50 is greater than 20 µM.

What about the IC50 [4] of the same compound?
Its IC50 is 8.5 µM.

What about the IC50 [5] of the same compound?
The IC50 was 1.5 µM.

What about the IC50 [6] of the same compound?
The IC50 was 5.1 µM.

What about the IC50 [7] of the same compound?
Its IC50 is 2.9 µM.

And the IC50 [8]?
The IC50 was 3.7 µM.

And the IC50 [9]?
The IC50 was 4.2 µM.

And the IC50 [10]?
The IC50 was 5.1 µM.

And the IC50 [11]?
Its IC50 is 4.2 µM.

What about the Activity [12] of the same compound?
The Activity was “Active”.

And the Activity [13]?
Its Activity is “Active”.

What about the Activity [14] of the same compound?
The Activity was “Active”.

And the Activity [15]?
The Activity was “Active”.

And the Activity [16]?
The Activity was “Active”.

And the Activity [17]?
Its Activity is “Active”.

What about the Activity [18] of the same compound?
Its Activity is 71.1%.

What about the Activity [19] of the same compound?
Its Activity is 4.4%.

What about the Activity [20] of the same compound?
The Activity was 20.46%.

And the Activity [21]?
The Activity was 73.32%.

What about the Activity [22] of the same compound?
Its Activity is 6.37%.

What about the Activity [23] of the same compound?
Its Activity is 16.71%.

And the Activity [24]?
Its Activity is 80.37%.

And the Activity [25]?
Its Activity is 5.37%.

What about the Activity [26] of the same compound?
Its Activity is 11.7%.

What about the Activity [27] of the same compound?
Its Activity is 88.62%.

What about the Activity [28] of the same compound?
The Activity was 1.91%.

What about the Activity [29] of the same compound?
Its Activity is 7.64%.

And the Activity [30]?
The Activity was “Dose-dependent effect”.

What about the Activity [31] of the same compound?
Its Activity is “Active”.

What about the Activity [32] of the same compound?
Its Activity is “Active”.

What about the Activity [33] of the same compound?
The Activity was “Active”.
